Bioassay records: PubChem, several laboratories
The list is not random: actives were taken first. Their share in the collection is about 2.6%.
Runt-SMMHC FRET = inhibitors of RUNX1 Runt–CBFb-SMMHC binding, primary screen, biochemical, FRET, Cerulean-Runt, Venus-CBFb-SMMHC, uHTS; inhibition, % at 20 µM; Cerulean-Runt/Venus-CBFb-SMMHC FRET ratio 530/480, 1 h; AID 1434, 2008; 0.74% of 220,000 active;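 active = mean inhibition across duplicate retests at 20 µM reaching about 50%, limit read from the data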;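 also: inhibitors lower the FRET ratio by blocking Runt binding to CBFb-SMMHC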
Target sequence (Q01196 whole entry, looked up): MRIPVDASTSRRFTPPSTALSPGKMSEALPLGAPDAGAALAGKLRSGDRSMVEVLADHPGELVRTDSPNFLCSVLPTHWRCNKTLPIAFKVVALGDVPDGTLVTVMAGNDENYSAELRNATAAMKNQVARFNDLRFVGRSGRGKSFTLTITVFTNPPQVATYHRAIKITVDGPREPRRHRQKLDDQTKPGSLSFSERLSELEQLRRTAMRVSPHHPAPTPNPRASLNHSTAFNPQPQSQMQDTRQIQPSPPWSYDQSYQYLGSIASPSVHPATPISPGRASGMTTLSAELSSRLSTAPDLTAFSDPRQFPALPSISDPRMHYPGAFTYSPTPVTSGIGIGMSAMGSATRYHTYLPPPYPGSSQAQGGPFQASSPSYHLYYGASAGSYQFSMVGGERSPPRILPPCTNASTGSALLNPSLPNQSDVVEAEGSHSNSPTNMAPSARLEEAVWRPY
Target sequence (Q13951 whole entry, looked up): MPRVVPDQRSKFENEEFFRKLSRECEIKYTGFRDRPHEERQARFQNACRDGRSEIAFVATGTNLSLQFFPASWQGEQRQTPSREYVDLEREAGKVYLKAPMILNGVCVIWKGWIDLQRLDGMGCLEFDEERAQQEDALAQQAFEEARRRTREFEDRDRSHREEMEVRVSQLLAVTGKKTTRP
VIM-2 inh = VIM-2 metallo-beta-lactamase inhibitors, primary screen, biochemical, epi-absorbance readout, Pseudomonas aeruginosa enzyme | purified VIM-2, nitrocefin hydrolysis, epi-absorbance fluorescence | inhibition, % at 5.6 µM | 0.89% of 290,000 active;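 active = inhibition above the mean of all tested compounds plus 3 SD, cutoff set per screening run, cut at about 7.5% in these data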;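 also: red hydrolysis product quenches plate fluorescence so inhibitors raise well fluorescence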
RanGTP-Imp inh = inhibitors of RanGTP-importin-beta interaction, primary screen, biochemical, FRET, CFP-Ran, YFP-importin-beta, homogeneous; Ran GTPase (GTP-bound) - importin-beta complex; cell-free CFP-Ran/YFP-importin-beta FRET ratio; inhibition, % (concentration not given with the values); 1.1% of 300,000 active; AID 2216, 2009;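 active = more than half of the replicate wells show a fall in the fluorescence ratio signal beyond about 16%, limit read from the data, passing the limit was not always enough; inconclusive = exactly half of the replicate wells pass the set limit; inactive = fewer than half of replicates pass the limit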
Runt-CBFb FRET = inhibitors of RUNX1 Runt–CBFb binding, primary screen, biochemical, FRET, Cerulean-Runt, Venus-CBFb, uHTS; Runt-related transcription factor 1 (Homo sapiens) + Core-binding factor subunit beta …; Cerulean-Runt/Venus-CBFb FRET ratio 530/480, 1 h; inhibition, % at 20 µM; 0.46% of 220,000 active; AID 1496, 2009;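 active = inhibition over about 50% at 20 µM in the single-dose screen, limit read from the data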
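Assay system: Cerulean-tagged RUNX1 Runt domain (FRET donor) fusion protein / Amount: 100 nM each of Venus-CBFb and Cerulean-Runt domain / Medium: Tris buffer pH 7.5 with salts and BSA / Also added: Venus-CBFb 100 nM / Schedule: 1 h complex formation plus 1 h compound treatment, room temperature / Signal: FRET fluorescence / Read-out: loss of energy transfer signal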
IMP-1 inh-1 = IMP-1 metallo-beta-lactamase inhibitors, primary screen, biochemical, epi-absorbance readout, Pseudomonas aeruginosa enzyme; purified IMP-1, nitrocefin hydrolysis, epi-absorbance fluorescence; metallo-beta-lactamase IMP-1 (Pseudomonas aeruginosa); inhibition, % at 5.6 µM; 0.45% of 290,000 active;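 active = inhibition above the mean plus 3 SD of all compounds in the same screening run, cut at about 4.5% in these data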
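System – purified recombinant IMP-1 beta-lactamase · Input – IMP-1 dispensed at 0.2 nM · Timing – 15 min preincubation plus 25 min reaction at 25 °C · Signal – Epi-absorbance fluorescence, 480 nm excitation, 530 nm emission · Measure – percent IMP-1 inhibition derived from blank-referenced optical density · Controls – Enzyme-plus-DMSO low control, enzyme-free DMSO high control · Replication – singlicate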
IMP-1 inh-2 = IMP-1 metallo-beta-lactamase inhibitors, confirmation, selectivity assay for selective VIM-2 inhibitor project, biochemical, epi-absorbance readout, triplicate; shares compounds with VIM-2 inh; purified IMP-1, nitrocefin hydrolysis, epi-absorbance fluorescence; inhibition, % at 5.6 µM; 1,300 tested, under 10 active; call rule not given here
VIM-2 FRET inh = VIM-2 inhibitors in FRET format, confirmation, artefact control for selective VIM-2 inhibitor project, biochemical, epi-absorbance artifact exclusion; shares compounds with VIM-2 inh; 23% of 1,300 active; AID 1857, 2009; purified VIM-2, CCF2 FRET substrate hydrolysis; inhibition, % at 5.6 µM;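 active = inhibition above the mean of all tested compounds plus 3 SD, cut at about 19% in these data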
TEM-1 counter = TEM-1 serine beta-lactamase inhibitors, counter-screen for VIM-2 inhibitor project, biochemical, epi-absorbance, HTS; shares compounds with VIM-2 inh; 3% of 1,300 active; Purified TEM-1, nitrocefin hydrolysis, epi-absorbance fluorescence; inhibition, % at 5.6 µM;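 active = inhibition above that campaign's mean inhibition plus 3 SD, cut at about 0.46% in these data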
VIM-2 inh conf = VIM-2 metallo-beta-lactamase inhibitors, confirmation, biochemical, epi-absorbance, hits shared with IMP-1 screen; 96% of 1,300 active; purified VIM-2, nitrocefin hydrolysis; AID 2187, 2009; shares compounds with VIM-2 inh; inhibition, % at 5.6 µM;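 active = inhibition of the VIM-2 beta-lactamase enzyme above about 11% from the earlier first-round screen, limit read from the data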
Numbers stand for hits; n = inactive; u = inconclusive; x = no result shown.

SMILES | Runt-SMMHC FRET | VIM-2 inh | RanGTP-Imp inh | Runt-CBFb FRET | IMP-1 inh-1 | IMP-1 inh-2 | VIM-2 FRET inh | TEM-1 counter | VIM-2 inh conf
COc1ccc2cc(C(=O)N3CCc4ccccc43)[nH]c2c1 | x | n | n | x | n | x | x | x | x
COC(=O)c1ccc(COc2ccccc2/C=N/Nc2cccc(C(=O)O)c2)cc1 | n | n | x | n | n | x | x | x | x
O=C(CSc1nnc(NC(=O)c2ccccc2F)s1)NCc1ccc(F)cc1 | x | 38 | n | x | n | n | 61 | n | 44
CCn1c(SCC(=O)NC2CCCCC2)nnc1-c1ccccc1F | x | n | n | x | n | x | x | x | x
N#Cc1c(-c2ccccc2)nc(SCC(=O)N2c3ccccc3Sc3ccccc32)[nH]c1=O | n | n | n | n | n | x | x | x | x
COc1ccc(CNCc2ccncc2)c(OC)c1 | x | n | n | x | n | x | x | x | x
CCCn1c2ccc(C)cc2c2nnc(SCCN3CCOCC3)nc21 | x | 17 | n | x | n | n | n | n | 27
CCOc1ccc(C2C3=C(CC(C)(C)CC3=O)N(CC(=O)O)C3=C2C(=O)CC(C)(C)C3)cc1OCC | x | n | n | x | n | x | x | x | x
CCOC(=O)c1cnc2c(ccc3ccccc32)c1NCCCN(C)C | x | 25 | n | x | n | n | n | n | 35
CN(C(=O)c1ccc(Cl)c([N+](=O)[O-])c1)C1(C)CCS(=O)(=O)C1 (stereo not given) | x | x | n | x | x | x | x | x | x
COc1ccc(-c2coc3c(C)c4oc(=O)c(CC(=O)O)c(C)c4cc23)cc1 | x | 16 | n | x | n | n | n | n | 22
N#Cc1nc(-c2ccco2)oc1NCCCn1ccnc1 | n | 26 | n | n | n | n | n | n | 44
Cc1cc(-c2ccco2)c(C#N)c2nc3ccccc3n12 | n | n | n | n | n | x | x | x | x
Cc1ccc(NC(=O)CSc2n[nH]c(-c3cccnc3)n2)c(Br)c1 | x | n | n | x | n | x | x | x | x
CCOC(=O)C1=C(C)N(CCCC(=O)NCc2ccc3c(c2)OCO3)C(=O)NC1c1ccc(Br)cc1 (stereo not given) | n | n | x | n | n | x | x | x | x
O=C(O)c1cccc(NC(=S)N/N=C/c2ccccc2OCc2ccc(Br)cc2)c1 | n | 72.8 | n | n | n | n | 66.8 | n | 35.2
O=C(O)c1cccc(NC(=S)N/N=C/c2ccccc2OCc2cccc(Br)c2)c1 | n | 73.9 | n | n | n | n | 65.4 | n | 39.8
CCOC(=O)N1CCN(S(=O)(=O)c2ccc(C(=O)Nc3sc4c(c3C(=O)OC)CCN(C)C4)cc2)CC1 | x | 76.8 | n | x | n | n | n | n | 82.0
COc1ccc(OC)c(S(=O)(=O)NC2CC(=O)N(c3ccc(C)c(C)c3)C2)c1 (stereo not given) | x | x | n | x | x | x | x | x | x
O=C(O)C1Nc2c(cccc2C(F)(F)F)C2C=CCC12 (stereo not given) | x | n | n | x | n | x | x | x | x
Cc1cc2c(cc3c(=O)n(CC(=O)NCCCN4CC(C)CC(C)C4)ncn32)s1 (stereo not given) | x | n | n | x | n | x | x | x | x
CCCn1c2ccc(C)cc2c2nnc(SCCN3CCCCC3)nc21 | x | 22 | n | x | n | n | n | n | 21
COc1ccc(/C=C2\SC(=S)N(CCC(=O)N3CCCCC3)C2=O)cc1 | x | n | u | x | n | x | x | x | x
O=C(NCCN1CCOCC1)c1cc(Cl)ccc1[N+](=O)[O-] | n | n | n | n | n | x | x | x | x
O=P(O)(O)c1ccccc1OCCOCCOCCOCCOc1ccccc1P(=O)(O)O | n | 31 | n | x | n | n | 60 | n | 44
SMILES | Runt-SMMHC FRET | VIM-2 inh | RanGTP-Imp inh | Runt-CBFb FRET | IMP-1 inh-1 | IMP-1 inh-2 | VIM-2 FRET inh | TEM-1 counter | VIM-2 inh conf
Cc1cc(CN(C)C(=O)c2cc(COc3ccc4ncccc4c3)on2)on1 | n | n | n | n | n | x | x | x | x
O=c1cc(-c2ccncc2)oc2c1ccc1ccccc12 | x | 17 | n | x | n | n | n | n | 23
CCCC[C@@H](CNC)NC[C@H](Cc1ccc(O)cc1)NCCc1ccc(OCC)cc1 | x | 67 | n | x | n | n | n | n | 70
O=c1cc(-c2ccco2)oc2c1ccc1ccccc12 | n | n | n | n | n | x | x | x | x
COC(C[C@@H]1O[C@H]1[C@H](O)[C@@H](C)OCc1ccccc1)OC | x | x | n | x | x | x | x | x | x
CC(Oc1cc2oc(=O)c3c(c2cc1Cl)CCC3)C(=O)NCc1ccncc1 (stereo not given) | x | 15.9 | n | x | n | n | n | n | 22.4
CCn1ccnc1CNC(=O)CC1C(=O)NCCN1CC(c1ccccc1)c1ccccc1 (stereo not given) | n | n | n | n | n | x | x | x | x
CCOC(=O)c1c(-c2ccc(-c3ccccc3)cc2)csc1NC(=O)CNCCN(C)C | x | 17 | n | x | n | n | n | n | 27
Cc1oc2c(CN3CCCC3)c(O)ccc2c(=O)c1-c1ccccc1 | n | n | x | n | n | x | x | x | x
CCCCN(C)C(=O)c1cc2c(Cl)nc3ccccc3c2s1 | x | 13.1 | n | x | n | n | n | n | 19.2
O=C(CSc1nnc(NC(=O)C2CC2)s1)NCc1ccccc1Cl | x | 29 | n | x | n | n | 53 | n | 35
Cc1c(OCC(=O)NCCCN2CCCC2=O)ccc2c3c(c(=O)oc12)CCC3 | x | 23 | n | x | n | n | n | n | 29
O=C(NCCCn1ccnc1)c1nn2c(C(F)(F)F)cc(-c3ccccc3)nc2c1Cl | n | 27 | n | n | n | n | n | n | 53
Nc1nc(NCCCN2CCOCC2)nc(Nc2ccccc2F)c1[N+](=O)[O-] | n | 29 | n | n | n | n | n | n | 51
CCOC(=O)c1nc(NNC(=O)c2ccc([N+](=O)[O-])cc2)sc1C | x | n | n | x | n | x | x | x | x
COc1ccccc1OCC(=O)NCC1CCCN(Cc2cnn(C)c2C)C1 (stereo not given) | x | n | n | x | n | x | x | x | x
O=c1cc(CN2CCN(CCO)CC2)c2cc3c(cc2o1)CCC3 | n | 17 | n | n | n | n | n | n | 33
CN1CCN(C(=O)CSc2nc(-c3cccs3)cc(-c3cccs3)c2C#N)CC1 | n | 45 | n | n | n | n | n | n | 70
CCCn1c2ccc(F)cc2c2nnc(SCCN3CCCCC3)nc21 | x | n | n | x | n | x | x | x | x
COC(=O)c1cn(CC(=O)N2CCCCCC2)c2ccccc12 | n | n | n | n | n | x | x | x | x
COc1ccccc1CNC(=O)COC(=O)c1nccnc1N | x | n | n | x | n | x | x | x | x
CC1CCN(CC(=O)n2c3c(c4ccccc42)CCCC3)CC1 | n | 18 | n | n | n | n | n | n | n
C=CCn1c2ccccc2c2nnc(SCCN3CCCCC3)nc21 | x | 19 | n | x | n | n | n | n | 22
